According to ChEMBL document CHEMBL1938254, “Semisynthetic neoboutomellerone derivatives as ubiquitin-proteasome pathway inhibitors” (Bioorg Med Chem, 2012):

Experiments:
Type in all cases: cell-based
DLD-1 [1] = assay: Inhibition of 20S proteasome in human DLD1 cells transfected with 4Ub-Luc gene assessed as bioluminescence induction factor at 1 uM after 8 hrs by luciferase reporter gene assay relative to epoxomicin
Method in brief: (§1)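 Stably transfected DLD-1 cells expressing 4Ub-Luc reporter, cultured in MEM with 5% heat-inactivated serum. Seeded at 10⁴ cells/well and treated with compound or solvent for 8 h. Luciferase activity in lysates read by luminometer. Induction factor = signal of treated over untreated cells, normalised to epoxomicin at 10^-7 M run in parallel (set to 100). IF ≥10 counted active.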

DLD-1 [2] = assay: Inhibition of 20S proteasome activity in human DLD1 cells transfected with 4Ub-Luc gene assessed as bioluminescence induction factor at 10 uM after 8 hrs by luciferase reporter gene assay relative to epoxomicin; method in brief: as §1
DLD-1 [3] = assay: Inhibition of 20S proteasome in human DLD1 cells transfected with 4Ub-Luc gene assessed as bioluminescence induction factor at 5 uM after 8 hrs by luciferase reporter gene assay relative to epoxomicin; method in brief: as §1
[4] = Inhibition of chymotrypsin-like activity of 20S proteasome in human DLD1 cells transfected with 4Ub-Luc gene using Succinyl-Leu-Leu-Val-Tyr-AMC as substrate after 6 hrs by spectrofluorometric analysis; conditions: dld-1
Method in brief: (§2)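 DLD-1 4Ub-Luc cells seeded at 10⁴ cells/well, exposed to compound or solvent for 6 h, then 30 min in reaction buffer (30 mM Tris–HCl pH 7.5, 1 mM ATP). Chymotrypsin-like and PGPH activities read with specific fluorogenic substrates.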

[5] = Inhibition of peptide-glutamyl-peptide-hydrolyzing activity of 20S proteasome in human DLD1 cells transfected with 4Ub-Luc gene using Z-Leu-Leu-Glu-AMC as substrate after 6 hrs by spectrofluorometric analysis; conditions: dld-1; method in brief: as §2

SMILES | fold change (FC) (DLD-1 [1]) | fold change (FC) (DLD-1 [2]) | fold change (FC) (DLD-1 [3]) | IC50 [4] [µM] | IC50 [5] [µM]
C=C(C(=O)[C@H](OC(C)=O)[C@@H](C)[C@H]1[C@@H](OC(C)=O)C[C@@]2(C)[C@@H]3CC[C@H]4[C@H](C)C(=O)C=C[C@@]45C[C@@]35CC[C@]12C)[C@H](C)CO | 1.1 | 88 | 51 | – | –
C=C(C(=O)[C@H](OC(C)=O)[C@@H](C)[C@H]1[C@@H](OC(C)=O)C[C@@]2(C)[C@@H]3CC[C@H]4[C@H](C)/C(=N\NC(N)=O)C=C[C@@]45C[C@@]35CC[C@]12C)[C@@H](C)CO | 1.4 | 30 | 99 | 8.6 | 4.1
C=C(C(=O)[C@H](OC(C)=O)[C@@H](C)[C@H]1[C@@H](OC(C)=O)C[C@@]2(C)[C@@H]3CC[C@H]4[C@H](C)/C(=N\OC)C=C[C@@]45C[C@@]35CC[C@]12C)[C@@H](C)CO | 0.7 | 24 | 3.4 | 11 | 12
C=C(C(=O)[C@H](O)[C@@H](C)[C@H]1[C@@H](OC(C)=O)C[C@@]2(C)[C@@H]3CC[C@H]4[C@H](C)C(=O)C=C[C@@]45C[C@@]35CC[C@]12C)[C@@H](C)COC(=O)CN(C)C [listing 1 of 2 here] | – | – | – | 19 | 23
CC(=O)O[C@H]1C[C@@]2(C)[C@@H]3CC[C@H]4[C@H](C)C(=O)C=C[C@@]45C[C@@]35CC[C@]2(C)[C@H]1[C@H](C)C=O | – | 3 | 1.3 | – | –
C=C(C(=O)[C@H](O)[C@@H](C)[C@H]1[C@@H](OC(C)=O)C[C@@]2(C)[C@@H]3CC[C@H]4[C@H](C)C(=O)C=C[C@@]45C[C@@]35CC[C@]12C)[C@@H](C)COS(=O)(=O)O | 0.9 | 0.9 | 0.8 | – | –
C=C(C(=O)[C@H](OC(C)=O)[C@@H](C)[C@H]1[C@@H](OC(C)=O)C[C@@]2(C)[C@@H]3CC[C@H]4[C@H](C)C(=O)C=C[C@@]45C[C@@]35CC[C@]12C)[C@@H](C)COS(=O)(=O)O | 1.4 | 1.6 | 1.4 | – | –
C=C(C(=O)[C@H](O)[C@@H](C)[C@H]1[C@@H](OC(C)=O)C[C@@]2(C)[C@@H]3CC[C@H]4[C@H](C)C(=O)C=C[C@@]45C[C@@]35CC[C@]12C)[C@@H](C)COC(=O)CNC(=O)OC(C)(C)C | 4.8 | 16 | 47 | > 1000 | > 1000
C=C(C(=O)[C@H](O)[C@@H](C)[C@H]1[C@@H](OC(C)=O)C[C@@]2(C)[C@@H]3CC[C@H]4[C@H](C)C(=O)CC[C@@]45C[C@@]35CC[C@]12C)[C@@H](C)CO | 1.2 | 77 | 10 | – | –
C=C(C(=O)[C@H](OC(C)=O)[C@@H](C)[C@H]1[C@@H](OC(C)=O)C[C@@]2(C)[C@@H]3[C@H]4O[C@H]4[C@H]4[C@H](C)C(=O)C=C[C@@]45C[C@@]35CC[C@]12C)[C@@H](C)CO | 2.8 | 15 | 72 | 48 | 60
CONCC(C(=O)[C@H](OC(C)=O)[C@@H](C)[C@H]1[C@@H](OC(C)=O)C[C@@]2(C)[C@@H]3CC[C@H]4[C@H](C)C(=O)C=C[C@@]45C[C@@]35CC[C@]12C)[C@@H](C)CO (stereo not given in full) | 1.1 | 4.9 | 1.2 | – | –
C=C(C(=O)[C@H](OC(C)=O)[C@@H](C)[C@H]1[C@@H](OC(C)=O)C[C@@]2(C)[C@@H]3CC[C@H]4[C@H](C)C(=O)C(O)C(O)[C@@]45C[C@@]35CC[C@]12C)[C@@H](C)COCC(O)CO (stereo not given in full) | 1.1 | 48 | 32 | – | –
C=C(C(=O)[C@H](OC(C)=O)[C@@H](C)[C@H]1[C@@H](OC(C)=O)C[C@@]2(C)[C@@H]3C[C@@H](O)[C@H]4[C@H](C)C(=O)C=C[C@@]45C[C@@]35CC[C@]12C)[C@@H](C)CO | 5.1 | – | 31 | > 1000 | > 1000
C=C(C(=O)[C@H](OC(C)=O)[C@@H](C)[C@H]1[C@@H](OC(C)=O)C[C@@]2(C)[C@@H]3CC[C@H]4[C@H](C)C(=O)C=C[C@@]45C[C@@]35CC[C@]12C)[C@@H](C)COC(=O)CCl | 12 | 19 | 52 | > 1000 | > 1000
C=C(C(=O)[C@H](OC(C)=O)[C@@H](C)[C@H]1[C@@H](OC(C)=O)C[C@@]2(C)[C@@H]3CC[C@H]4[C@H](C)C(=O)C=C[C@@]45C[C@@]35CC[C@]12C)[C@@H](C)CN1C(=O)CN(CCCN(CCCCN(CCCNC(=O)OC(C)(C)C)C(=O)OC(C)(C)C)C(=O)OC(C)(C)C)C1=O | 1 | 37 | 30 | – | –
C=C(C(=O)[C@H](OC(C)=O)[C@@H](C)[C@H]1[C@@H](OC(C)=O)C[C@@]2(C)[C@@H]3CC[C@H]4[C@H](C)C(=O)C=C[C@@]45C[C@@]35CC[C@]12C)[C@@H](C)COC(=O)CP(=O)(O)O | 1.1 | 1.4 | 1.1 | – | –
C=C(C(=O)[C@H](OC(C)=O)[C@@H](C)[C@H]1[C@@H](OC(C)=O)C[C@@]2(C)[C@@H]3CC[C@H]4[C@H](C)C(=O)C=C[C@@]45C[C@@]35CC[C@]12C)[C@@H](C)C(=O)O | 1 | 16 | 1.4 | – | –
C=C(C(=O)[C@H](OC(C)=O)[C@@H](C)[C@H]1[C@@H](OC(C)=O)C[C@@]2(C)[C@@H]3CC[C@H]4[C@H](C)C(=O)C=C[C@@]45C[C@@]35CC[C@]12C)[C@@H](C)COC(=O)CN | 1.4 | 56 | 76 | – | –
CO/N=C1/C=C[C@]23C[C@]24CC[C@]2(C)[C@@H]([C@H](C)[C@@H](OC(C)=O)C(=O)C(CNOC)[C@@H](C)CO)[C@@H](OC(C)=O)C[C@@]2(C)[C@@H]4CC[C@H]3[C@@H]1C (stereo not given in full) | 1 | 0.6 | 0.7 | – | –
C=C(C(=O)[C@H](OC(C)=O)[C@@H](C)[C@H]1[C@@H](OC(C)=O)C[C@@]2(C)[C@@H]3CC[C@H]4[C@H](C)C(=O)C=C[C@@]45C[C@@]35CC[C@]12C)[C@@H](C)C=O | 1 | 31 | 70 | – | –
C=C(C(=O)[C@H](OC(C)=O)[C@@H](C)[C@H]1[C@@H](OC(C)=O)C[C@@]2(C)[C@@H]3CC[C@H]4[C@H](C)C(=O)C=C[C@@]45C[C@@]35CC[C@]12CO)[C@@H](C)CO | 1.2 | 1.1 | 12 | – | –
C=C(C(=O)[C@H](O)[C@@H](C)[C@H]1[C@@H](OC(C)=O)C[C@@]2(C)[C@@H]3CC[C@H]4[C@H](C)C(=O)C=C[C@@]45C[C@@]35CC[C@]12C)[C@@H](C)COC(=O)N1CCN(C)CC1 | – | – | – | 12 | 12
C=C(C(=O)[C@H](OC(C)=O)[C@@H](C)[C@H]1[C@@H](OC(C)=O)C[C@@]2(C)[C@@H]3CC[C@H]4[C@H](C)C(=O)C[C@H](O)[C@@]45C[C@@]35CC[C@]12C)[C@@H](C)CO | 1.6 | 74 | 11 | – | –
C=C(C(=O)[C@H](O)[C@@H](C)[C@H]1[C@@H](OC(C)=O)C[C@@]2(C)[C@@H]3C[C@@H](O)[C@H]4[C@H](C)C(=O)C=C[C@@]45C[C@@]35CC[C@]12C)[C@@H](C)CO | 1.1 | – | 35 | > 1000 | > 1000
C=C(C(=O)[C@H](O)[C@@H](C)[C@H]1[C@@H](OC(C)=O)C[C@@]2(C)[C@@H]3CC[C@H]4[C@H](C)C(=O)C=C[C@@]45C[C@@]35CC[C@]12C)[C@@H](C)COC(=O)CN(C)C [listing 2 of 2 here] | – | – | – | 17 | 22
C=C(C(=O)[C@H](OC(C)=O)[C@@H](C)[C@H]1[C@@H](OC(C)=O)C[C@@]2(C)[C@@H]3CC[C@H]4[C@H](C)C(=O)C=C[C@@]45C[C@@]35CC[C@]12C)[C@@H](C)COC(=O)CNCCCNCCCCNCCCN | 1.1 | 11 | 1.4 | – | –
CC(=O)O[C@H]1C[C@@]2(C)[C@@H]3CC[C@H]4[C@H](C)/C(=N/OCc5ccccc5)C=C[C@@]45C[C@@]35CC[C@]2(C)[C@H]1[C@H](C)[C@@H](OC(C)=O)C(=O)C(CNOCc1ccccc1)[C@@H](C)CO (stereo not given in full) | 0.9 | 0.9 | 0.9 | – | –
C=C(C(=O)[C@H](OC(C)=O)[C@@H](C)[C@H]1[C@@H](OC(C)=O)C[C@@]2(C)[C@@H]3CC[C@H]4[C@H](C)C(=O)C=C[C@@]45C[C@@]35CC[C@]12C)[C@@H](C)CO[C@@]1(C)O[C@@H]2O[C@@H](COC(C)=O)[C@H](OC(C)=O)[C@@H](OC(C)=O)[C@@H]2O1 | 2 | 48 | 59 | – | –
C=C(C(=O)[C@H](OC(=O)CCC(=O)O)[C@@H](C)[C@H]1[C@@H](OC(C)=O)C[C@@]2(C)[C@@H]3CC[C@H]4[C@H](C)C(=O)C=C[C@@]45C[C@@]35CC[C@]12C)[C@@H](C)COC(=O)CCC(=O)O | 1.2 | 1.2 | 1.1 | – | –
